Experimental data: ChEMBL document CHEMBL3751721, “Development of acridine derivatives as selective Mycobacterium tuberculosis DNA gyrase inhibitors” (Bioorg Med Chem, 2016)
In brackets after ≈: the same amount, converted by molar mass. Activity calls are given as the source filed them. No cut-off for these calls is given here.

Legend:
[1] = test system: Mycobacterium tuberculosis; experiment: Antimicrobial activity against Mycobacterium tuberculosis H37Rv ATCC 27294 after 28 days by alamar blue assay; type: functional; conditions: H37Rv ATCC 27294, 672 h
Escherichia coli = experiment: Inhibition of Escherichia coli DNA gyrase assessed as inhibition of DNA supercoiling
[2] = test system: Mycobacterium tuberculosis; experiment: Inhibition of Mycobacterium tuberculosis DNA topoisomerase 1 assessed as DNA relaxation at 50 uM
[3] = Inhibition of zebrafish ERG at 1 to 30 uM; set-up: species or system Danio rerio
Outline: (§1)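 Zebrafish embryos from 2 female:3 male breeding, raised in E3 medium at 28 °C. Compound given at 1 to 30 µM in 0.1% DMSO vehicle, 20 µM terfenadine as reference, 4 h incubation. Embryos treated with tricaine, then 30 beats timed per atrium and ventricle. Rate = 1800/time(s) beats/min; AV ratio derived from these counts.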

[4] = Toxicity in zebrafish embryo assessed as heart rate at 30 uM; set-up: species or system Danio rerio; conditions: in vivo; outline: as §1
[5] = target: DNA gyrase subunit B (Mycobacterium smegmatis) (UniProt P0C559); experiment: Inhibition of Mycobacterium smegmatis GyrB by ATPase assay; conditions: Mycolicibacterium smegmatis
Sequence of DNA gyrase subunit B (Mycobacterium smegmatis) (P0C559 2-675 limits assumed): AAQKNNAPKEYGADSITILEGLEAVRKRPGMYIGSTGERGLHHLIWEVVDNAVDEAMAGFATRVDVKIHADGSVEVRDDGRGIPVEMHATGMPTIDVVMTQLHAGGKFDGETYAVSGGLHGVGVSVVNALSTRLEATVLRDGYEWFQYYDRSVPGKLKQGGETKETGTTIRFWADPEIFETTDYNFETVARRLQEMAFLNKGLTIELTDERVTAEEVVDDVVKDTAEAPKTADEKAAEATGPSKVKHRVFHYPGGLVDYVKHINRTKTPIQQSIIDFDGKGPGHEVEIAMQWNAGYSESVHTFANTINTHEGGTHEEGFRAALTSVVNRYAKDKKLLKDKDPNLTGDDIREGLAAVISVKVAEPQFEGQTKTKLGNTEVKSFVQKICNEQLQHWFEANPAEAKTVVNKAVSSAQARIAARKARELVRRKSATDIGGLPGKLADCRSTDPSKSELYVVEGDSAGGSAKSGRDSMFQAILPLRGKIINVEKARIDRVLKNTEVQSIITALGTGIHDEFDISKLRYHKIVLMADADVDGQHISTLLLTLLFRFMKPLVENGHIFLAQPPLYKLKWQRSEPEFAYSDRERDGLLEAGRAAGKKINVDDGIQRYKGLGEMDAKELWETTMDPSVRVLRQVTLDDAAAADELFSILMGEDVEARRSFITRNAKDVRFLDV

[6] = Cytotoxicity against mouse RAW264.7 cells assessed as inhibition of cell growth at 50 uM after 72 hrs by MTT assay; type: cell-based
Outline: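 RAW 264.7 mouse macrophages exposed to compound at 50 µM for 72 h. Viability read by MTT conversion to formazan, reported as percent inhibition.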

[7] = target: DNA gyrase (Staphylococcus aureus) (UniProt P0A0K8+P20831); experiment: Inhibition of Staphylococcus aureus DNA gyrase assessed as inhibition of DNA supercoiling; type: protein-complex assay
Sequence of DNA gyrase (Staphylococcus aureus) (P0A0K8 2-644 limits assumed): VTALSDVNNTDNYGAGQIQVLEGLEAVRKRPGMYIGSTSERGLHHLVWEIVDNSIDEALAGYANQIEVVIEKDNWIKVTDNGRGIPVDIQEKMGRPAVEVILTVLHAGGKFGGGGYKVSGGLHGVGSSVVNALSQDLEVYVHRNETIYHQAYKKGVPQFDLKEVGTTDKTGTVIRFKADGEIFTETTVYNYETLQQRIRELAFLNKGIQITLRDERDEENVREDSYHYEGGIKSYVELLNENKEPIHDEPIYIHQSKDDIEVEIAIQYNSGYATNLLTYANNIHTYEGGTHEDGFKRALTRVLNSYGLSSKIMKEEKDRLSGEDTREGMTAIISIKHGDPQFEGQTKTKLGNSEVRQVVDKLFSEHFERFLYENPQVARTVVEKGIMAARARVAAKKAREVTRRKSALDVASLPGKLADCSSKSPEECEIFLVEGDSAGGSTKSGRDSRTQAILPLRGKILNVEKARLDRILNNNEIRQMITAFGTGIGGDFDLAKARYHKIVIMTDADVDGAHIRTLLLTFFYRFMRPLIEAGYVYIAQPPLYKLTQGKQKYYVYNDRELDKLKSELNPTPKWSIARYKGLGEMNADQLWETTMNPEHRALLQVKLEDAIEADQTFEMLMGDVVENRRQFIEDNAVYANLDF
Sequence of DNA gyrase (Staphylococcus aureus) (P20831 whole entry partner): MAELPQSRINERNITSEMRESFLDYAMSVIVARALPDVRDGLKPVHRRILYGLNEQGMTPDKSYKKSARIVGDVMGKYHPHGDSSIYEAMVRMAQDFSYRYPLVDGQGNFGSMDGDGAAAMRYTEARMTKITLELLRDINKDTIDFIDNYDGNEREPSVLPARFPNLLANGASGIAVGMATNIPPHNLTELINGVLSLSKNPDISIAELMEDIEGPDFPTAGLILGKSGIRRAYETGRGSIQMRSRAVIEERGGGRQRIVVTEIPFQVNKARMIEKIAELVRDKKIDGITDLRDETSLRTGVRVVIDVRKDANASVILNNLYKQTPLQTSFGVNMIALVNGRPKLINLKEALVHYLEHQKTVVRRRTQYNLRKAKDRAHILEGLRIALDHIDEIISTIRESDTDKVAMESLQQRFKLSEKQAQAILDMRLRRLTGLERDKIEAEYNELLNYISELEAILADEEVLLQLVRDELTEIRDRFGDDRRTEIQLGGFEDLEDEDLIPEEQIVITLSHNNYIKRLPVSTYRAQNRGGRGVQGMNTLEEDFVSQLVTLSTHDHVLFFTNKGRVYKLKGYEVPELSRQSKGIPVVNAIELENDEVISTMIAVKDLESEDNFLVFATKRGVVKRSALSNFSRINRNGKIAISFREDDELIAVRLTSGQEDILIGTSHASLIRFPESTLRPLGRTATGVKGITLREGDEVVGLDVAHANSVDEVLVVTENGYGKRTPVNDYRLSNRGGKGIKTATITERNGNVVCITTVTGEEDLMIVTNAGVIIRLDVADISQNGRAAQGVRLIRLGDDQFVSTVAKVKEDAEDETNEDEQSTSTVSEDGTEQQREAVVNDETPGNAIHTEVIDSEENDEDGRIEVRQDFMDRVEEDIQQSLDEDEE

[8] = Toxicity in zebrafish embryo assessed as atrio-ventricular ratio at 30 uM; set-up: species or system Danio rerio; conditions: in vivo; outline: as §1
[9] = target: DNA gyrase subunit A/DNA gyrase subunit B (Mycobacterium tuberculosis (strain ATCC 25618 / H37Rv), UniProt P9WG45+P9WG47); experiment: Inhibition of Mycobacterium tuberculosis DNA gyrase assessed as inhibition of DNA supercoiling after 30 mins by electrophoresis
Sequence of DNA gyrase subunit A/DNA gyrase subunit B (P9WG45 whole entry): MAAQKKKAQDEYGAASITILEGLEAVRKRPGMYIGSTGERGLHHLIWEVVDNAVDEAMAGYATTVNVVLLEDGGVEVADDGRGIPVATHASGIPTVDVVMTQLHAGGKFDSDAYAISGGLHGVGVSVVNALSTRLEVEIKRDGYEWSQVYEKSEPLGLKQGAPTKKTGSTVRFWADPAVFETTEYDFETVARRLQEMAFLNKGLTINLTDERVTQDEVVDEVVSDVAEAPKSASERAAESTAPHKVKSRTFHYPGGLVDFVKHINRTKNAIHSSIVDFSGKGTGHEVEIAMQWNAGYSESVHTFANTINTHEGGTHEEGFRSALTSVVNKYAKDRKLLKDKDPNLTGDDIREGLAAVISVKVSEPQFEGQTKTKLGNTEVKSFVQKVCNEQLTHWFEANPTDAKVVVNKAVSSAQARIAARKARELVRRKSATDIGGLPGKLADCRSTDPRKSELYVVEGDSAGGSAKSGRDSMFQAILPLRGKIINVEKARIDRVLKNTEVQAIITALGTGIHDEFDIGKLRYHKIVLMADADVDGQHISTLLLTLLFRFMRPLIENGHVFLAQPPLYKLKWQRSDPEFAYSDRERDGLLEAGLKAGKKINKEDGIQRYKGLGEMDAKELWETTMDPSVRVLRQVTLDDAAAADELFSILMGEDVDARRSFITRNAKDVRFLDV
Sequence of DNA gyrase subunit A/DNA gyrase subunit B (P9WG47 whole entry): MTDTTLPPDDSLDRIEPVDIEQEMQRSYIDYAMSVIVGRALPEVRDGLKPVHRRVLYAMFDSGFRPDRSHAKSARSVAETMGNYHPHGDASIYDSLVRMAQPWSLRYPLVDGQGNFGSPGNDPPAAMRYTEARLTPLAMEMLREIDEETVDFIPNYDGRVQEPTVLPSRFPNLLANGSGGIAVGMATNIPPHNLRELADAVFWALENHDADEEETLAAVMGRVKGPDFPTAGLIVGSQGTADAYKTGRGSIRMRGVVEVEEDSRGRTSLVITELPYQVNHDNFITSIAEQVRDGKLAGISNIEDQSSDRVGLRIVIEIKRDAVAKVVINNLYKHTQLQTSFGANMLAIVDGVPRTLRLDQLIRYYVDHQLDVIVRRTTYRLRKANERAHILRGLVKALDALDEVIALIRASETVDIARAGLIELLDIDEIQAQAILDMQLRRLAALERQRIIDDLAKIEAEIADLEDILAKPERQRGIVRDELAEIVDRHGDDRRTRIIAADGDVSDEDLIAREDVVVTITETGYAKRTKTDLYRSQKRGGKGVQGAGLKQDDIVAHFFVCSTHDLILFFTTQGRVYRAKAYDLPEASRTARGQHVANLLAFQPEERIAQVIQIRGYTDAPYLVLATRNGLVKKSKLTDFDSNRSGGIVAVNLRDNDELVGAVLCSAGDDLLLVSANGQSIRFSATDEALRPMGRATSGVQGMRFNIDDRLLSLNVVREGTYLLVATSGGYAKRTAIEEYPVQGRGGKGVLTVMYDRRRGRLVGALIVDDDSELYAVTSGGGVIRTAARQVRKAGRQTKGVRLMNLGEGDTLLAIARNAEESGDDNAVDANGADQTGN

[10] = target: DNA gyrase (Pseudomonas aeruginosa) (UniProt P48372+Q9I7C2); experiment: Inhibition of Pseudomonas aeruginosa DNA gyrase assessed as inhibition of DNA supercoiling; type: protein-complex assay
[11] = Inhibition of Mycobacterium tuberculosis DNA topoisomerase 1

Compound	MIC [1]	inhibition (Escherichia coli)	inhibition [2]	inhibition (INH) [3]	Activity [4]	inhibition [5]	inhibition at 72 h, 50 µM [6]	inhibition [7]	Activity [8]	IC50 [9]	inhibition [10]	IC50 [11]
Cc1ccc2nc3ccccc3c(Nc3ccc(NS(=O)(=O)c4ccc(Cl)cc4)cc3)c2c1	6.59 µM (≈ 3.12 µg/mL)	inactive	inactive	Not Active	Non-toxic	inactive	11.8%	inactive	Non-toxic	5.21 µM	inactive	–
O=C(Nc1ccc(Nc2c3ccccc3nc3ccc(Cl)cc23)cc1)Nc1ccc([N+](=O)[O-])cc1	6.46 µM (≈ 3.13 µg/mL)	inactive	inactive	–	–	inactive	45.9%	inactive	–	7.3 µM	inactive	–
S=C(Nc1ccc(Cl)cc1)Nc1ccc(Nc2c3ccccc3nc3ccccc23)cc1	13.7 µM (≈ 6.25 µg/mL)	inactive	inactive	–	–	inactive	12.5%	inactive	–	8.4 µM	inactive	–
Cc1ccc2nc3ccccc3c(Nc3ccc(NC(=O)Nc4ccc([N+](=O)[O-])cc4)cc3)c2c1	13.5 µM (≈ 6.25 µg/mL)	inactive	inactive	–	–	inactive	33.9%	inactive	–	7.4 µM	inactive	–
S=C(Nc1ccccc1)Nc1ccc(Nc2c3ccccc3nc3ccccc23)cc1	14.9 µM (≈ 6.25 µg/mL)	inactive	inactive	–	–	inactive	29.2%	inactive	–	8.2 µM	inactive	–
O=C(Nc1ccccc1)Nc1ccc(Nc2c3ccccc3nc3ccc(Cl)cc23)cc1	28.5 µM (≈ 12.5 µg/mL)	inactive	inactive	–	–	inactive	27.7%	inactive	–	23.6 µM	inactive	–
Cc1ccc2nc3ccccc3c(Nc3ccc(NS(=O)(=O)c4ccccc4)cc3)c2c1	28.4 µM (≈ 12.5 µg/mL)	inactive	inactive	–	–	inactive	39.6%	inactive	–	5.86 µM	inactive	–
COc1cc(NS(C)(=O)=O)ccc1Nc1c2ccccc2nc2ccccc12 [AMSACRINE]	–	–	–	–	–	–	–	–	–	–	–	10 µM
Cc1ccc(NC(=S)Nc2ccc(Nc3c4ccccc4nc4ccccc34)cc2)cc1	> 57.5 µM	inactive	inactive	–	–	inactive	27.4%	inactive	–	31.1 µM	inactive	–
O=[N+]([O-])c1ccc(S(=O)(=O)Nc2ccc(Nc3c4ccccc4nc4ccccc34)cc2)cc1	24.6 µM (≈ 11.6 µg/mL)	inactive	inactive	–	–	inactive	34.1%	inactive	–	22.4 µM	inactive	–
Cc1ccc(NC(=S)Nc2ccc(Nc3c4ccccc4nc4ccc(Cl)cc34)cc2)cc1	> 53.3 µM	inactive	inactive	–	–	inactive	25.5%	inactive	–	33.9 µM	inactive	–
